Calls of active or inactive are those of the source. The calls are words filed in the database; no cut-off is given here.
Columns and labels:
[1] = tested on: Clostridioides difficile; experiment: Antibacterial activity against Clostridium difficile NAP1 assessed as concentration required for complete inhibition of TCA-induced spore germination measured after 20 mins under anaerobic condition; type: functional; settings: NAP1, 20 min, read-out: MEC
Summary of the method: (§1)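 Spores (~0.5 McFarland, heat-treated 65 °C for 30 min) inoculated anaerobically into pre-reduced (2–3 h) BHIS (0.5% yeast extract, 0.1% L-cysteine) containing 2000 μM taurocholate plus analogue at varying concentrations; OD600 read each minute for 20 min, normalized to t0. Complete inhibition = relative OD600 ≥0.95 at 20 min; triplicate wells, solvent (DMSO or DMSO/ethanol) controls.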

[2] = tested on: Clostridioides difficile; experiment: Induction of spore germination in Clostridium difficile NAP1 at 1500 to 2000 uM measured after 20 mins under anaerobic condition
[3] = tested on: Clostridioides difficile; experiment: Inhibition of TCA-induced spore germination in Clostridium difficile NAP1 assessed as spore germination at 10 uM measured after 20 mins under anaerobic condition by phase-contrast microscopic analysis relative to control; type: functional; parameters: scale not given: the % may be the effect or the level left
Summary of the method: (§2)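 Heat-treated spores exposed to BHIS with 2000 μM taurocholate plus analogue or DMSO control; t0 samples put on ice at once, t20 samples held 20 min at room temperature then iced; phase-bright spores and phase-dark germinated cells counted by hemocytometer under phase-contrast. % germination of total cells; relative value = (t20−t0) test/(t20−t0) control; triplicate, mean ± SD.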

[4] = tested on: Clostridioides difficile; experiment: Inhibition of taurocholate/glycine-induced spore germination in Clostridium difficile 630 preincubated for 15 mins followed by taurocholate/glycine addition measured every minute for 90 mins; type: functional
[5] = in vitro; settings: human, Caco-2
[6] = in vitro; settings: human, Caco-2; remark: listed apart in the source
[7] = molecular target: Clostridioides difficile; experiment: Inhibition of TCA-induced spore germination in Clostridium difficile NAP1 at 0.2 mM using varying levels of TCA measured after 20 mins under anaerobic condition; type: functional
[8] = molecular target: Clostridioides difficile; experiment: Competitive inhibition of taurocholate-induced spore germination in Clostridium difficile UK1 at 0.2 mM by Michaelis-Menten kinetic analysis; type: functional
[9] = tested on: Clostridioides difficile; experiment: Inhibition of TCA-induced spore germination in Clostridium difficile NAP1 assessed as compound concentration required for complete inhibition by spectrophotometric method; type: functional; settings: read-out: MEC; summary of the method: as §1
[10] = human, caco-2, 10 µM
[11] = tested on: Clostridioides difficile; experiment: Inhibition of TCA-induced spore germination in Clostridium difficile NAP1 at 50 uM measured after 20 mins under anaerobic condition by phase-contrast microscopic analysis; type: functional; summary of the method: as §2
[12] = human, caco-2, 10 µM; remark: listed apart in the source

| SMILES | minimal effective concentration [1] [µM] | further results |
| --- | --- | --- |
| C[C@H](CCC(=O)O)[C@H]1CC[C@H]2[C@@H]3C[C@H](O)[C@@H]4C[C@H](O)CC[C@]4(C)[C@H]3CC[C@]12C [HYODEOXYCHOLIC_ACID] | 500 | Activity [2]: Toxic |
| CCCCNC(=O)CC[C@@H](C)[C@H]1CC[C@H]2[C@@H]3[C@H](O)C[C@@H]4C[C@H](O)CC[C@]4(C)[C@H]3CC[C@]12C | 500 |  |
| CO[C@H]1C[C@@H]2C[C@H](O)CC[C@]2(C)[C@H]2CC[C@]3(C)[C@@H]([C@H](C)CCC(=O)O)CC[C@H]3[C@H]12 | > 500 | Activity [2]: Toxic |
| COC(=O)CC[C@@H](C)[C@H]1CC[C@H]2[C@@H]3[C@@H](O)C[C@@H]4C[C@H](OC)CC[C@]4(C)[C@H]3CC[C@]12C | 500 |  |
| COC(=O)CC[C@@H](C)[C@H]1CC[C@H]2[C@H]3[C@H](CC[C@]12C)[C@@]1(C)CC[C@@H](O)C[C@H]1C[C@@]3(C)O | 50 |  |
| C[C@H](CCC(=O)O)[C@H]1CC[C@H]2[C@@H]3[C@H](O)C[C@@H]4C[C@H](O)CC[C@]4(C)[C@H]3CC[C@]12C [CHENODIOL] | 500 |  |
| CO[C@@H]1CC[C@@]2(C)[C@@H](C1)C[C@H](OC)[C@@H]1[C@@H]2CC[C@]2(C)[C@@H]([C@H](C)CCC(=O)O)CC[C@@H]12 | > 1000 | Activity [3]: 75% |
| C[C@H](CCC(C)(C)O)[C@H]1CC[C@H]2[C@H]3[C@H](CC[C@]12C)[C@@]1(C)CC[C@@H](O)C[C@H]1C[C@@]3(C)O | > 1000 |  |
| CO[C@@H]1CC[C@@]2(C)[C@@H](C1)C[C@H](O)[C@@H]1[C@@H]2CC[C@]2(C)[C@@H]([C@H](C)CCC(=O)O)CC[C@@H]12 | > 500 | Activity [2]: Toxic |
| C[C@H](CCC(=O)Nc1cccc(S(=O)(=O)O)c1)[C@H]1CC[C@H]2[C@@H]3[C@H](O)C[C@@H]4C[C@H](O)CC[C@]4(C)[C@H]3C[C@H](O)[C@]12C | > 1000 | Activity [3]: 78%; IC50 [4]: 58 µM |
| COC(=O)CC[C@@H](C)[C@H]1CC[C@H]2[C@@H]3[C@@H](OC)C[C@@H]4C[C@H](OC)CC[C@]4(C)[C@H]3CC[C@]12C | 500 |  |
| C[C@H](CCC(=O)NC(C)(C)CO)[C@H]1CC[C@H]2[C@@H]3[C@H](O)C[C@@H]4C[C@H](O)CC[C@]4(C)[C@H]3CC[C@]12C | 500 |  |
| C[C@H](CCC(=O)O)[C@H]1CC[C@H]2[C@@H]3[C@@H](OS(=O)(=O)O)C[C@@H]4C[C@H](O)CC[C@]4(C)[C@H]3CC[C@]12C | 3000 |  |
| COC(=O)CC[C@@H](C)[C@H]1CC[C@H]2[C@@H]3[C@@H](O)C[C@@H]4C[C@H](O)CC[C@]4(C)[C@H]3CC[C@]12C | 50 |  |
| C[C@H](CCC(=O)N1CCCC1)[C@H]1CC[C@H]2[C@@H]3[C@@H](O)C[C@@H]4C[C@H](O)CC[C@]4(C)[C@H]3CC[C@]12C | 100 |  |
| CO[C@@H]1CC[C@@]2(C)[C@@H](C1)C[C@@H](OS(=O)(=O)[O-])[C@@H]1[C@@H]2CC[C@]2(C)[C@@H]([C@H](C)CCC(=O)c3nnn[n-]3)CC[C@@H]12.[Na+].[Na+] | 25 | Activity [3]: 51%; Papp A→B at 10 µM [5]: 0.4 ×10⁻⁶ cm/s; Papp B→A at 10 µM [6]: 0.4 ×10⁻⁶ cm/s |

| SMILES | minimal effective concentration [1] [µM] | further results |
| --- | --- | --- |
| CO[C@@H]1CC[C@@]2(C)[C@@H](C1)C[C@H](OC)[C@@H]1[C@@H]2CC[C@]2(C)[C@@H]([C@H](C)CCC(=O)N3CCCC3)CC[C@@H]12 | 1000 |  |
| CO[C@@H]1CC[C@@]2(C)[C@@H](C1)C[C@@H](O)[C@@H]1[C@@H]2CC[C@]2(C)[C@@H]([C@H](C)CCC(=O)O)CC[C@@H]12 | > 100 | Activity [2]: Toxic |
| COC(=O)CC[C@@H](C)[C@H]1CC[C@H]2[C@@H]3[C@H](OC)C[C@@H]4C[C@H](O)CC[C@]4(C)[C@H]3CC[C@]12C | 500 |  |
| CC(=O)O[C@@H]1CC[C@@]2(C)[C@@H](C1)C[C@H](OC(C)=O)[C@@H]1[C@@H]2CC[C@]2(C)[C@@H]([C@H](C)CCC(N)=O)CC[C@@H]12 | 50 | Activity [2]: Toxic |
| COC(=O)CC[C@@H](C)[C@H]1CC[C@H]2[C@@H]3[C@H](OC)C[C@@H]4C[C@H](OC)CC[C@]4(C)[C@H]3CC[C@]12C | 500 |  |
| COC(=O)CC[C@@H](C)[C@H]1CC[C@H]2[C@@H]3C[C@H](O)[C@@H]4C[C@H](O)CC[C@]4(C)[C@H]3CC[C@]12C | 500 |  |
| COC(=O)CC[C@@H](C)[C@H]1CC[C@H]2[C@@H]3[C@H](O)C[C@@H]4C[C@H](OC)CC[C@]4(C)[C@H]3CC[C@]12C | 500 |  |
| COC(=O)CC[C@@H](C)[C@H]1CC[C@H]2[C@@H]3[C@H](O)C[C@@H]4C[C@H](O)CC[C@]4(C)[C@H]3CC[C@]12C | 500 | Activity [3]: 73%; Ki [7]: 118 µM; Ki [8]: 44 µM |
| C[C@H](CCC(=O)O)[C@H]1CC[C@H]2[C@@H]3[C@@H](O)C[C@@H]4C[C@H](O)CC[C@]4(C)[C@H]3CC[C@]12C [URSODIOL] |  | minimal effective concentration [9]: 500 µM |
| CCCCNC(=O)CC[C@@H](C)[C@H]1CC[C@H]2[C@@H]3[C@@H](O)C[C@@H]4C[C@H](O)CC[C@]4(C)[C@H]3CC[C@]12C | 500 |  |
| CO[C@@H]1CC[C@@]2(C)[C@@H](C1)C[C@H](OS(=O)(=O)[O-])[C@@H]1[C@@H]2CC[C@]2(C)[C@@H]([C@H](C)CCC(=O)N3CCCC3)CC[C@@H]12.[Na+] | 50 | Activity [3]: 9%; Ki [7]: 20 µM; Papp [10]: 2.1 ×10⁻⁶ cm/s; inhibition [11]: Active; Papp [12]: 0.1 ×10⁻⁶ cm/s |
| COC(=O)CC[C@@H](C)[C@H]1CC[C@H]2[C@@H]3[C@@H](OC)C[C@@H]4C[C@H](O)CC[C@]4(C)[C@H]3CC[C@]12C | 500 |  |
| CC(=O)O[C@@H]1CC[C@@]2(C)[C@@H](C1)C[C@@H](OC(C)=O)[C@@H]1[C@@H]2CC[C@]2(C)[C@@H]([C@H](C)CCC(N)=O)CC[C@@H]12 | 50 |  |
| CO[C@@H]1CC[C@@]2(C)[C@@H](C1)C[C@@H](OC)[C@@H]1[C@@H]2CC[C@]2(C)[C@@H]([C@H](C)CCC(=O)N3CCCC3)CC[C@@H]12 | 500 |  |
| C[C@H](CCC(=O)N1CCCC1)[C@H]1CC[C@H]2[C@@H]3[C@H](O)C[C@@H]4C[C@H](O)CC[C@]4(C)[C@H]3CC[C@]12C | 50 |  |
